Assay [1] deals with Human immunodeficiency virus type 1 reverse transcriptase (Human immunodeficiency virus 1, UniProt Q72547). Nature of the assay: Concentration required to inhibit the HIV-1 reverse transcriptase activity by 50%. The method, boiled down: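 Purified recombinant HIV-1 RT, RNA-dependent polymerase activity. Substrate: [³H]dGTP, […] (1 Ci/mmol). Reaction 30 min at 37 °C, then acid-insoluble radioactivity counted on glass-fibre filters.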

Assay [2] concerns MT4. Kind of assay: Selectivity index measured as the ratio of CC50 / EC50. It is filed as functional. The method, boiled down:
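Selectivity index: CC50 in mock-infected MT-4 cells divided by EC50 against HIV-1 IIIB cytopathicity in MT-4 cells, both from MTT read-out after 4-day culture.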

Assay [3] relates to MT4. Nature of the assay: Cytotoxicity against mock-infected MT-4 cells. The class given is functional. The conditions noted are these: Homo sapiens. The method, boiled down:
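Mock-infected MT-4 cells (1×10^4/well) incubated 4 days at 37 °C alongside the antiviral assay with serial compound dilutions (from 200 mM DMSO stock); viability read by MTT; CC50 is the dose lowering viability of mock-infected cells by 50%; means of at least two separate experiments.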

In assay [4] the test system is MT4. Nature of the assay: Concentration required to achieve 50% protection of MT-4 cells from HIV-1-induced cytopathogenicity. The class given is functional, cell-based. The conditions noted are these: Homo sapiens. The method, boiled down: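 MT-4 cells (1×10^4/well) exposed to test compound dilutions (DMSO stock 200 mM, diluted in medium), then infected with HIV-1 IIIB at 100 CCID50/well; 4-day incubation at 37 °C; viable cells counted by MTT; EC50 is the dose giving 50% protection from virus-induced cytopathicity; means of at least two separate experiments.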

pEC50, pIC50: −log10 of the molar value.

With `CCC(C)Sc1nc(O)c(C)c(Cc2ccccc2)n1` (stereo not drawn), the pIC50 in assay [1] was 6.30. Further, in the assay with MT4 [2], the Selectivity index came to 140 SI.
The like results for `CCC(C)Sc1nc(O)cc(Cc2ccccc2)n1` (stereo not drawn) were, in that order, 6.00 and 125 SI.
As to `Cc1c(O)nc(SC2CCCC2)nc1Cc1ccccc1`, the 50% cytotoxic concentration (CC50) with MT4 [3] was greater than 200000 nM. In assay [1], this compound had a pIC50 of 6.30. In addition, in the assay on MT4 [2], the Selectivity index is reported as greater than 333 SI.
In assay [1], `Oc1cc(Cc2ccccc2)nc(SC2CCCC2)n1` had a pIC50 of 5.80. In addition, the Selectivity index in the assay on MT4 [2] is recorded as 86 SI.
Regarding `Oc1cc(Cc2c(Cl)cccc2Cl)nc(SC2CCCC2)n1`, the pEC50 in the assay with MT4 [4] was 6.40. This compound also gave a CC50 in the assay with MT4 [3] greater than 200000 nM. Moreover, the pIC50 in assay [1] was 6.40. For the same compound, in the assay on MT4 [2], the Selectivity index is given as greater than 500 SI.
On to `CCC(C)Sc1nc(O)c(C)c(Cc2ccccc2Cl)n1` (stereo not drawn), for which, in the assay with MT4 [4], the pEC50 was 6.57. The CC50 in the assay with MT4 [3] is greater than 200000 nM. This compound also had a pIC50 in assay [1] of 6.40. In the assay with MT4 [2], the Selectivity index is greater than 741 SI.
With `CSc1nc(O)c(C)c(Cc2c(Cl)cccc2Cl)n1`, the negative-log EC50 (pEC50) in the assay on MT4 [4] is 4.42. Further, the 50% cytotoxic concentration (CC50) with MT4 [3] was greater than 200000 nM. Further, the Selectivity index with MT4 [2] is on record as 5.2 SI.
Compound `Oc1cc(Cc2c(F)cccc2F)nc(SC2CCCCC2)n1` had a pEC50 in the assay with MT4 [4] of 7.10. The CC50 with MT4 [3] was greater than 200000 nM. The pIC50 in assay [1] is 7.05. In addition, in the assay on MT4 [2], the Selectivity index is recorded as greater than 2500 SI.
The like results for `Cc1c(O)nc(SC2CCCCC2)nc1Cc1c(F)cccc1F` were, in that order, 7.05, greater than 200000 nM, 7.15 and greater than 2222 SI.
The like results for `CSc1nc(O)c(C)c(Cc2c(F)cccc2F)n1` were, in that order, 6.72, 200000 nM, 6.70 and 1053 SI.
Take `CCC(C)Sc1nc(O)cc(Cc2ccccc2Cl)n1` (stereo not drawn): the pEC50 with MT4 [4] is 6.00. The CC50 in the assay on MT4 [3] amounted to 200000 nM. The pIC50 in assay [1] was 5.80. Besides, the Selectivity index with MT4 [2] was determined as 200 SI.
The like results for `CSc1nc(O)cc(Cc2c(F)cccc2F)n1` were, in that order, 6.09, greater than 200000 nM, 6.10 and greater than 247 SI.
`CCCCSc1nc(O)c(C)c(Cc2c(F)cccc2F)n1` showed a pEC50 with MT4 [4] of 7.10. The compound further displayed a CC50 in the assay with MT4 [3] greater than 200000 nM. Besides, the pIC50 in assay [1] is 7.05. Moreover, in the assay on MT4 [2], the Selectivity index is on record as greater than 2500 SI.
Taken in the same sequence, the figures for `Cc1c(Cc2c(F)cccc2F)nc(SC2CCCC2)[nH]c1=O` were 7.10, greater than 200000 nM, 7.10 and greater than 2500 SI.
Consider `CCC(C)Sc1nc(O)c(C)c(Cc2ccc([N+](=O)[O-])cc2)n1` (stereo not drawn), for which the pEC50 in the assay with MT4 [4] is 5.70. This compound also returned a CC50 in the assay with MT4 [3] greater than 200000 nM. For the same compound, in assay [1], the pIC50 is 5.74. The Selectivity index in the assay with MT4 [2] is greater than 100 SI.
The like results for `CCCCSc1nc(O)cc(Cc2c(F)cccc2F)n1` were, in that order, 6.74, 162000 nM, 6.70 and 900 SI.
Taken in the same sequence, the figures for `CCC(C)Sc1nc(O)c(C)c(Cc2ccc(Cl)cc2)n1` (stereo not drawn) were 5.02, greater than 200000 nM, 5.07 and greater than 20 SI.
The like results for `Oc1cc(Cc2c(Cl)cccc2Cl)nc(SC2CCCCC2)n1` were, in that order, 6.22, greater than 200000 nM, 6.40 and greater than 333 SI.
In the case of `Cc1c(O)nc(SCC(C)C)nc1Cc1c(Cl)cccc1Cl`, the pEC50 with MT4 [4] is 5.92. Besides, the CC50 in the assay with MT4 [3] is greater than 200000 nM. The compound further gave a pIC50 in assay [1] of 5.96. The Selectivity index with MT4 [2] is given as greater than 166 SI.
Turning to `CCC(C)Sc1nc(O)c(C)c(Cc2c(F)cccc2F)n1` (stereo not drawn), the pEC50 with MT4 [4] was 7.30. For the same compound, the CC50 in the assay on MT4 [3] was greater than 200000 nM. In assay [1], this compound gave a pIC50 of 7.30. In the assay on MT4 [2], the Selectivity index is recorded as greater than 4000 SI.
`Cc1ccnc2c1NC(=O)c1cccnc1N2C1CC1` [NEVIRAPINE] had a CC50 with MT4 [3] greater than 200000 nM.

A word on the pIC50: it is the IC50 on a negative log10 scale, so that one unit is a factor of ten. A word on the CC50: it is the concentration that lowers cell viability or growth by half. Lower therefore signals harm at low concentration. Usually pEC50 stands for −log10 of the EC50, conventionally taken in molar units. The low end stands for a large EC50, the high end for a small EC50.

The values above are taken from ChEMBL document CHEMBL1132584, “5-Alkyl-2-(alkylthio)-6-(2,6-dihalophenylmethyl)-3, 4-dihydropyrimidin-4(3H)-ones: novel potent and selective dihydro-alkoxy-benzyl-oxopyrimidine derivatives” (J Med Chem, 1999).
